Experimental findings from ChEMBL document CHEMBL5352499, “Differentiating Inhibition Selectivity and Binding Affinity of Isocitrate Dehydrogenase 1 Variant Inhibitors” (J Med Chem, 2023) are described below.

Assay [1] addresses T1, Isocitrate dehydrogenase [NADP] cytoplasmic (Homo sapiens, UniProt O75874, R132H). Put plainly: Inhibition of recombinant IDH1 R132H mutant (unknown origin) expressed in Escherichia coli BL21(DE3) pLysS cells using 2OG as substrate assessed as 2OG conversion to 2HG incubated for 60 mins in presence of NADPH by spectrophotometric analysis.
Assay [2] in a line: Selectivity index, ratio of IC50 for recombinant wildtype IDH1 expressed in Escherichia coli BL21(DE3) pLysS cells to IC50 for recombinant IDH1 R132H mutant (unknown origin) expressed in Escherichia coli BL21(DE3) pLysS cells.
Assay [3] deals with T2, Isocitrate dehydrogenase [NADP] cytoplasmic (Homo sapiens, UniProt O75874). The conditions noted are these: dose 3-100 µM.
For assay [4], the system named is Isocitrate dehydrogenase [NADP] cytoplasmic (Homo sapiens), O75874 [R132H]. The conditions noted are these: dose 3-100 µM.
Assay [5] shares this test system. To be noted: dose 42.0 µM.
Assay [6] has as its target T2, Isocitrate dehydrogenase [NADP] cytoplasmic. Put plainly: Binding affinity to human recombinant IDH1 expressed in Escherichia coli BL21(DE3) pLysS cells assessed as dissociation constant by non-denaturing mass spectroscopic analysis.
Assay [7] has as its target T1, Isocitrate dehydrogenase [NADP] cytoplasmic. Put plainly: Binding affinity to human recombinant IDH1 R132H mutant expressed in Escherichia coli BL21(DE3) pLysS cells assessed as dissociation constant by non-denaturing mass spectroscopic analysis.
Assay [8] concerns the target T2, Isocitrate dehydrogenase [NADP] cytoplasmic. Put plainly: Binding affinity to recombinant wildtype IDH1 (unknown origin) expressed in Escherichia coli BL21(DE3) pLysS cells incubated in presence of MgCl2 by NMR analysis.
The subject of assay [9] is Isocitrate dehydrogenase [NADP] cytoplasmic (Homo sapiens), O75874 [R132H]. Put plainly: Binding affinity to recombinant IDH1 R132H mutant (unknown origin) expressed in Escherichia coli BL21(DE3) pLysS cells incubated in presence of MgCl2 by NMR analysis.
For assay [10], the target named is T2, Isocitrate dehydrogenase [NADP] cytoplasmic. The assay can be described thus: Binding affinity to recombinant IDH1 (unknown origin) expressed in Escherichia coli BL21(DE3) pLysS cells incubated in presence of MgCl2 by ITC assay. In outline: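 Homodimeric wt IDH1 in 50 mM tris–HCl, pH 7.5; cell 40 μM protein (4% v/v DMSO), titrant 200 or 400 μM compound (2% or 4% DMSO). 25 °C, stirring 750 rpm, 19 injections (0.4 μL then 18 × 2.0 μL, 150 s apart); thermodynamic parameters fitted from the heats.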

Assay [11] deals with Isocitrate dehydrogenase [NADP] cytoplasmic (Homo sapiens), O75874 [R132H]. Put plainly: Binding affinity to recombinant IDH1 R132H mutant (unknown origin) expressed in Escherichia coli BL21(DE3) pLysS cells incubated in presence of MgCl2 by ITC assay. In outline:
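IDH1 R132H homodimer in 50 mM tris–HCl, pH 7.5; 40 μM protein in cell (4% v/v DMSO) titrated at 25 °C with 200 or 400 μM compound (2% or 4% DMSO), 19 injections (0.4 μL, then 2.0 μL × 18, 150 s spacing), 750 rpm; thermodynamic parameters from fitted isotherm.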

Molecules are shown by their SMILES. Active and inactive are the calls of the source. The calls are words filed in the database; no cut-off is given here.

T2 sequence (O75874 whole entry): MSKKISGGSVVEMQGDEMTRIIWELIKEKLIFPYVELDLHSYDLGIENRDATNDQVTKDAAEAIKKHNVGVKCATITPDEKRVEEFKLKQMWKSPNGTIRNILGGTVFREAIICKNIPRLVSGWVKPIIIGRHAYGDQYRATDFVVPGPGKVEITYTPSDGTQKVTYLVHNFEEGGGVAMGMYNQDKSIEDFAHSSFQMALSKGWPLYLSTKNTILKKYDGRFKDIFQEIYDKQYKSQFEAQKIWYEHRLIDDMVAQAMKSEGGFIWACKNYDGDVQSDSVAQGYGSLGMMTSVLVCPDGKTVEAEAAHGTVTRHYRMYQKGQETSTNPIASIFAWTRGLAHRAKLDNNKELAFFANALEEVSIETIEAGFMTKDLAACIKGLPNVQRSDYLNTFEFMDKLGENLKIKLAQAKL
Chain of Isocitrate dehydrogenase [NADP] cytoplasmic (Homo sapiens), O75874 [R132H] (O75874 whole entry R132H): as the sequence (O75874 whole entry) above, with R132H counted along it
T1 sequence (O75874 2-414 R132H limits assumed): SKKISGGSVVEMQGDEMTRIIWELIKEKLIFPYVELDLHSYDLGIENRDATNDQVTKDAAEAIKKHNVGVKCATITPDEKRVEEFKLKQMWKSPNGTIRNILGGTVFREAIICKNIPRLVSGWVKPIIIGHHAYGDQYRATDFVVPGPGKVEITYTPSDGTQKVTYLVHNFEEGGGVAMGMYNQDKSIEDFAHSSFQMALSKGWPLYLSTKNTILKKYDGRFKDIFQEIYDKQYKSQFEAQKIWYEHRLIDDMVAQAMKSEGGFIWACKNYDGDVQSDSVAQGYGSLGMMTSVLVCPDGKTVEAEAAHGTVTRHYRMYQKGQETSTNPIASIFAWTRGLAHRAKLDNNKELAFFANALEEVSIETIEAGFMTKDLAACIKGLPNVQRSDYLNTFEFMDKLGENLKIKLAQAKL

With `Cc1ccccc1C(C(=O)NC1CCCCC1)N(C(=O)Cn1cnc2ccccc21)c1cccc(F)c1` (stereo not drawn), the IC50 in assay [1] turned out to be 73 nM. Moreover, the Ratio IC50 in [2] was > 556. In addition, the ΔTm was determined as 8.1 °C in assay [3] and 6.6 °C in [4].
On to `CC(=O)N1CCN(Cc2ccc([C@H](C)Nc3nccc(N4C(=O)OC[C@@H]4C(C)C)n3)cc2)CC1`, for which the figures for the ΔTm in [4] and in assay [5] were 11.7 °C and 11.2 °C, respectively.
`COc1c(C)cc(NC(=O)c2nn(Cc3ccc(F)cc3)c3c2CN(C(=O)c2ccc[nH]2)C[C@]3(C)C(N)=O)cc1C`: the values for the dissociation constant (Kd) in [6] and in [7] were 24 µM and 23 µM, respectively. The outcome in [8], in [9], in [10] and in [11] was Active.
As for `Cc1ccccc1C(C(=O)NC1CCCCC1)N(C(=O)Cn1ccnc1C)c1cccc(F)c1` (stereo not drawn), the Kd in assay [7] stood at 98 µM.
